# Laboratory results reported in ChEMBL document CHEMBL2424622, “Development of amino-pyrimidine inhibitors of c-Jun N-terminal kinase (JNK): kinase profiling guided optimization of a 1,2,3-benzotriazole lead” (Bioorg Med Chem Lett, 2013).
# What was measured:
# [1] = biological target: Casein kinase I isoform gamma-2 (Homo sapiens) (UniProt P78368); experiment: Competitive binding affinity to CSNK1G2 (unknown origin) at 10 uM in presence of ATP relative to control
# [2] = biological target: Proto-oncogene tyrosine-protein kinase ROS (Homo sapiens) (UniProt P08922); experiment: Competitive binding affinity to ROS1 (unknown origin) at 10 uM in presence of ATP relative to control
# Proto-oncogene tyrosine-protein kinase ROS (Homo sapiens), sequence (P08922 whole entry): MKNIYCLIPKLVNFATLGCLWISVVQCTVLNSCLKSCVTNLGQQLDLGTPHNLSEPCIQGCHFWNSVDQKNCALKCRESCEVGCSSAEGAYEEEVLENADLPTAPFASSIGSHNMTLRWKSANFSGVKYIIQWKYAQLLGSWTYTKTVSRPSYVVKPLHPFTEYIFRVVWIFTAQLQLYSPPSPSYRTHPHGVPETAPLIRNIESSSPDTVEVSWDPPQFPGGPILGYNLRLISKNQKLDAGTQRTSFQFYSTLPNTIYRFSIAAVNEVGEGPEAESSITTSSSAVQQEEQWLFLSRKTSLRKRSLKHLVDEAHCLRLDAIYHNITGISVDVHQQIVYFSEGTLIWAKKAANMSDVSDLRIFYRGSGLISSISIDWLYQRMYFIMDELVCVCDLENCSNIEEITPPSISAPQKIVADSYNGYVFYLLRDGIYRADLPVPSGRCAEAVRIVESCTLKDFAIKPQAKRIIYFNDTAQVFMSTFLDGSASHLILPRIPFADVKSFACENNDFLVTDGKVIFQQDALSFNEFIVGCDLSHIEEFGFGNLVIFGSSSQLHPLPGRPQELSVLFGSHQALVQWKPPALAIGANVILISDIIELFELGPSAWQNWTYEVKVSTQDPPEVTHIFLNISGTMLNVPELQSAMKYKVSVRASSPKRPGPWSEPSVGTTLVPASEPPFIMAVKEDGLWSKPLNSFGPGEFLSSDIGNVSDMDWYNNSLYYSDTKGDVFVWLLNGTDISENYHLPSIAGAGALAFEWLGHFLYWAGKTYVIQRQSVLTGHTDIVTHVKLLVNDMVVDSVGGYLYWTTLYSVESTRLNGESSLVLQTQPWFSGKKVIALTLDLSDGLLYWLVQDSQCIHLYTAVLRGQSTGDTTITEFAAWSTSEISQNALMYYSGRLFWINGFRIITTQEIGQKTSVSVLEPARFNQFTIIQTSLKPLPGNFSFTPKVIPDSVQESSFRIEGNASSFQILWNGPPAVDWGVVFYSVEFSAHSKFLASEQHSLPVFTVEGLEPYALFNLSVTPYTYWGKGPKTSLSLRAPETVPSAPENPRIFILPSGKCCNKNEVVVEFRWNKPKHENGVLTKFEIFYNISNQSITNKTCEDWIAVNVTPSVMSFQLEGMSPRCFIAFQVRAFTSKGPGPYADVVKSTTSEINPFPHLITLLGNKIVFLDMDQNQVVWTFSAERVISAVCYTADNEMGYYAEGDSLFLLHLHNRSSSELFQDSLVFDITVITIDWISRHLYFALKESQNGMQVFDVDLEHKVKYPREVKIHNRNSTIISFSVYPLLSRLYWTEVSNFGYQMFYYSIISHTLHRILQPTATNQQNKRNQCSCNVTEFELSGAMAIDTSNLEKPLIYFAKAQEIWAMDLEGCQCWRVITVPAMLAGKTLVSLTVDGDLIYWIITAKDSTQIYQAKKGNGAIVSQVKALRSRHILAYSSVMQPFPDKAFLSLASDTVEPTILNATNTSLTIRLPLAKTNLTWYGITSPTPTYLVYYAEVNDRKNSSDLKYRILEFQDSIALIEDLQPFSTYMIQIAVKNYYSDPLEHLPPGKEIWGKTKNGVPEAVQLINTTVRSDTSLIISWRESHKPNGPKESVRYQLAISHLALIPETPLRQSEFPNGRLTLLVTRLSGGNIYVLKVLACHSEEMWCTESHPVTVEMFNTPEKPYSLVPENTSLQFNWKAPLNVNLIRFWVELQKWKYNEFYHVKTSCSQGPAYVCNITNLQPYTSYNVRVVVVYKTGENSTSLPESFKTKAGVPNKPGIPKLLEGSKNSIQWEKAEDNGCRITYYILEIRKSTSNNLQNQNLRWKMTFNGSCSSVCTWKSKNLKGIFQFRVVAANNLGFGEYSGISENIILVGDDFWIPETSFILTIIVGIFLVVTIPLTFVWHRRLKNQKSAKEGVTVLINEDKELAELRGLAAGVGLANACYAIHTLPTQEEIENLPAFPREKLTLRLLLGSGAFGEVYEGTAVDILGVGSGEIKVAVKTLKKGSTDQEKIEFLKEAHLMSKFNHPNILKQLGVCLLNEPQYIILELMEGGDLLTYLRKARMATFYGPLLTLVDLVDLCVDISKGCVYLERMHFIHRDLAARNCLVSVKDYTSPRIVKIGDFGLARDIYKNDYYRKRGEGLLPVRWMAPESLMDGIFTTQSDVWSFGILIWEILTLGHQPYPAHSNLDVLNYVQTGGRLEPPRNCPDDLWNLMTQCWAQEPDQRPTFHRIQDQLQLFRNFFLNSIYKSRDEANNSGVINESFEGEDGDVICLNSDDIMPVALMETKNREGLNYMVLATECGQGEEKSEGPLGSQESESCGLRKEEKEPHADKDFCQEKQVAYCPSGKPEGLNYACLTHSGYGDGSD
# Method in brief: (§1)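 In vitro ATP-site competition binding assay across a diverse panel of 128 kinases, with compound tested at a single concentration. Kinase selectivity scores (S15) were calculated from the panel profiles.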
# [3] = biological target: Tyrosine-protein kinase JAK2 (Homo sapiens) (UniProt O60674); experiment: Competitive binding affinity to JAK2 kinase domain 2 (unknown origin) at 10 uM in presence of ATP relative to control
# Tyrosine-protein kinase JAK2 (Homo sapiens), sequence (O60674 whole entry, the tested form may be a part): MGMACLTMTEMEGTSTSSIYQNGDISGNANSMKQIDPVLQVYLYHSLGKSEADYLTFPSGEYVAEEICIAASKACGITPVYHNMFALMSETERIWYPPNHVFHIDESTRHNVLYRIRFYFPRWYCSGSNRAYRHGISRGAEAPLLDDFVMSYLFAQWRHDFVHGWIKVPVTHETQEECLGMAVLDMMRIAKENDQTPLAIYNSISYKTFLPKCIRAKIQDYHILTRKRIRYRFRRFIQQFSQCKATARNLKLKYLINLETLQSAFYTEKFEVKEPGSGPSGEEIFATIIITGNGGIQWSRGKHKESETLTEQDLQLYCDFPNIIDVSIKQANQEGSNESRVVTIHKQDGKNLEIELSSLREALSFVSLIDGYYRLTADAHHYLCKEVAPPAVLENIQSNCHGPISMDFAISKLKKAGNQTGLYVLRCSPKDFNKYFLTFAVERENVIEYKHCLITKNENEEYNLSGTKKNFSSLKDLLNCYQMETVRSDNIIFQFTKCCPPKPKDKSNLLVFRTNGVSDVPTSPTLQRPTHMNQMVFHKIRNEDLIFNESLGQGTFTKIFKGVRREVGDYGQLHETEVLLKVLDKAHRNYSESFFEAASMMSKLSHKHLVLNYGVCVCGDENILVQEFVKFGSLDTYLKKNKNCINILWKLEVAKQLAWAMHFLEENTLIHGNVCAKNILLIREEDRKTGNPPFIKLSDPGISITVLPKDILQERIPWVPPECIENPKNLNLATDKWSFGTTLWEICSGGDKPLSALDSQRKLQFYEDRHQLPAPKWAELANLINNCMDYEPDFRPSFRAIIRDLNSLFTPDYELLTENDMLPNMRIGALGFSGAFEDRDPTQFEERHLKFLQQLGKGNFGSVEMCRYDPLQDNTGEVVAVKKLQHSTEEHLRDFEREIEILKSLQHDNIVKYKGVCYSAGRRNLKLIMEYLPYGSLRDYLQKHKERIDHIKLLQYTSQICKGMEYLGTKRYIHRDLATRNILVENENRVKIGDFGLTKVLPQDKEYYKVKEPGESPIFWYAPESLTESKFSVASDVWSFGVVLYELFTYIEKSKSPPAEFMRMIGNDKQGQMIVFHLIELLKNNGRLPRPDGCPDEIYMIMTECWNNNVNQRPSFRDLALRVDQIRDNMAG
# Method in brief: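 In vitro ATP-site competition binding assay, part of profiling against a diverse panel of 128 kinases. Each compound was tested at a single concentration of 10 µM. Kinome selectivity was summarized as S15 selectivity scores.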
# [4] = biological target: Death-associated protein kinase 2 (Homo sapiens, UniProt Q9UIK4); experiment: Competitive binding affinity to DAPK2 (unknown origin) at 10 uM in presence of ATP relative to control
# Method in brief: (§2)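 In vitro ATP-site competition binding assay across a diverse panel of 128 kinases, with each compound tested at a single concentration. Kinase binding is expressed relative to control.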
# [5] = biological target: High affinity nerve growth factor receptor (Homo sapiens) (UniProt P04629); experiment: Competitive binding affinity to TRKA (unknown origin) at 10 uM in presence of ATP relative to control; method in brief: as §1
# High affinity nerve growth factor receptor (Homo sapiens), sequence (P04629 33-796 limits assumed): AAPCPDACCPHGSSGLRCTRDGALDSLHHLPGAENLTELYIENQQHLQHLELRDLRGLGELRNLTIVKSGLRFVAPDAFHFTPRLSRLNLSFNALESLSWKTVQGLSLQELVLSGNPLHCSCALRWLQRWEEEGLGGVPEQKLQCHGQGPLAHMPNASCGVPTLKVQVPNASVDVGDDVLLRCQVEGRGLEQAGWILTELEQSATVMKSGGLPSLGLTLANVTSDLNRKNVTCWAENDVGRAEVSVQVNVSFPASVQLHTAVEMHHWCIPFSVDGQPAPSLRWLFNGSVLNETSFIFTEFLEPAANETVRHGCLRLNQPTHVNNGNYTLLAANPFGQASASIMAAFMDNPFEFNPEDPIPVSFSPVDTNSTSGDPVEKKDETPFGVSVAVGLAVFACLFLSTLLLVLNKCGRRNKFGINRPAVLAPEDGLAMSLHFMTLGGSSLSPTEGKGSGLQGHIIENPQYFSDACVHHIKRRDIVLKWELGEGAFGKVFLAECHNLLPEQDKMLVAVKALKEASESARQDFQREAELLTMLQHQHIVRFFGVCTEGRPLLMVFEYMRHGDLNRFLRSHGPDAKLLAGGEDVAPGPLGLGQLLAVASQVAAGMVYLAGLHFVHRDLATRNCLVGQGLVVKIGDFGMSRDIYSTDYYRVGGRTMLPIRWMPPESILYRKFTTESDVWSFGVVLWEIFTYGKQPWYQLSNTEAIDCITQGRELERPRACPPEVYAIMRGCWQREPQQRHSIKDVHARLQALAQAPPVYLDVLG
# [6] = biological target: Mitogen-activated protein kinase 8 (Homo sapiens, UniProt P45983); experiment: Competitive binding affinity to JNK1 (unknown origin) at 10 uM in presence of ATP relative to control; method in brief: as §2
# Mitogen-activated protein kinase 8, sequence (P45983 whole entry): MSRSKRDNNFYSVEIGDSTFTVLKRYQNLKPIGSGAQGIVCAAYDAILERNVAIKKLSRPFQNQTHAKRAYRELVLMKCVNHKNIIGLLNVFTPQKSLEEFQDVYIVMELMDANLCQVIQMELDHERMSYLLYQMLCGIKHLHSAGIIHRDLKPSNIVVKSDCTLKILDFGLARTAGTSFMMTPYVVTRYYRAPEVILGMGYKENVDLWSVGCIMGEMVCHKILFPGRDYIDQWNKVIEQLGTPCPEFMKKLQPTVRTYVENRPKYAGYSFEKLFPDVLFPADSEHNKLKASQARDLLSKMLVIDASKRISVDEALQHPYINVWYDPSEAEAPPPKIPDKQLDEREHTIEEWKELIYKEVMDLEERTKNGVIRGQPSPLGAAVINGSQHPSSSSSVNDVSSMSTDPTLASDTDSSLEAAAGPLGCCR
# [7] = biological target: T1, Serine/threonine-protein kinase 36 (Homo sapiens) (UniProt Q9NRP7); experiment: Competitive binding affinity to STK36 (unknown origin) at 10 uM in presence of ATP relative to control; method in brief: as §2
# T1 sequence (whole entry): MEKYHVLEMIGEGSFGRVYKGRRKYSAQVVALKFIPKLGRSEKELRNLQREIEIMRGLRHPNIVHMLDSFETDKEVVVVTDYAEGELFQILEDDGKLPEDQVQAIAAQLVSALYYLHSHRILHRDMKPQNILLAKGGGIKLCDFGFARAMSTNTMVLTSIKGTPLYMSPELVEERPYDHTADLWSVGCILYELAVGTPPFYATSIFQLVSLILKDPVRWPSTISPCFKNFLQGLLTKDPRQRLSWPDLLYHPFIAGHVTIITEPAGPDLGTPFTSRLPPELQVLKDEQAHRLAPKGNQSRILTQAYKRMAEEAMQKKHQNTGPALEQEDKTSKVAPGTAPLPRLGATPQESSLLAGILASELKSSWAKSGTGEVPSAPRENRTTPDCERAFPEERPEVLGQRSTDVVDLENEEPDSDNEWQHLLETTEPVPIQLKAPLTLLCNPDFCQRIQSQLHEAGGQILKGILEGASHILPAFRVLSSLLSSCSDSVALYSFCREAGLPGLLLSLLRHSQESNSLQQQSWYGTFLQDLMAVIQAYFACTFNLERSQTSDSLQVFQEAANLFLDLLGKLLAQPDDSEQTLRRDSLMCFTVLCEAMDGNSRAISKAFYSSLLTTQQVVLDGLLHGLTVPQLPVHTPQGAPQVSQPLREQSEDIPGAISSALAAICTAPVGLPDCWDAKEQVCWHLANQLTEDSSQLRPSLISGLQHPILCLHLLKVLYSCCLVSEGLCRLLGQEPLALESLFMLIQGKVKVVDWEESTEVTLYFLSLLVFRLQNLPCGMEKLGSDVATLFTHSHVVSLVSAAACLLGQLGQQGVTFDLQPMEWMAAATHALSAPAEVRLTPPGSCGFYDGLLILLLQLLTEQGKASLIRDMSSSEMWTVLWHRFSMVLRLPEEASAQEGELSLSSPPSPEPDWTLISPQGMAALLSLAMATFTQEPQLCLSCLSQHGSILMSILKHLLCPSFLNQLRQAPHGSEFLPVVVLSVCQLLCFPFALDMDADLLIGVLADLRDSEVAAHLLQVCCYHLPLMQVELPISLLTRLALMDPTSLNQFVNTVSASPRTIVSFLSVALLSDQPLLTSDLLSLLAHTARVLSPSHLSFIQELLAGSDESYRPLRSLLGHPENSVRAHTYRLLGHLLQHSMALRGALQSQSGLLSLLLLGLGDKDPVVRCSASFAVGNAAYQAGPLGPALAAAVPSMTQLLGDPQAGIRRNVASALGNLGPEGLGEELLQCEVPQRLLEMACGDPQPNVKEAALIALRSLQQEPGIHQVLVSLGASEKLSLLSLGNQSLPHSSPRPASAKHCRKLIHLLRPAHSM
# Casein kinase I isoform gamma-2 (Homo sapiens), sequence (P78368 whole entry, looked up, canonical isoform): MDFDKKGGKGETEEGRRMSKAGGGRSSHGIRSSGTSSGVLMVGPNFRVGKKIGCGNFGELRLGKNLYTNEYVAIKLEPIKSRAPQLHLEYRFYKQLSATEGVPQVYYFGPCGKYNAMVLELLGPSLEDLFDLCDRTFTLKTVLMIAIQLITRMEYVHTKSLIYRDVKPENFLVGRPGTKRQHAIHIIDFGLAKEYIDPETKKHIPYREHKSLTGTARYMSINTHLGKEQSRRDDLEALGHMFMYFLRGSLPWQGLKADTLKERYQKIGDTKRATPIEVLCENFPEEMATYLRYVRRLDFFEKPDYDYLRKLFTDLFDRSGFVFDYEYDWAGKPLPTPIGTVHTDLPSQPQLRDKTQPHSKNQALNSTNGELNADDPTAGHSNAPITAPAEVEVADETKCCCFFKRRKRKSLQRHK
Structure (SMILES),inhibition [1],inhibition [2],inhibition [3],inhibition [4],inhibition [5],inhibition [6],inhibition [7]
O[C@H]1CC[C@H](Nc2nccc(-n3nnc4ccccc43)n2)CC1,50%,< 50%,72%,96%,< 50%,99%,96%
N[C@H]1CC[C@H](Nc2nccc(-n3nnc4ccccc43)n2)CC1,100%,< 50%,< 50%,94%,< 50%,99%,100%
O=C([C@H]1CC[C@H](Nc2nccc(-n3nnc4ccccc43)n2)CC1)N1CCOCC1,76%,< 50%,< 50%,< 50%,< 50%,100%,95%
CS(=O)(=O)CCCOc1cccc2c1ccn2-c1ccnc(N[C@H]2CC[C@H](C(=O)N3CCC(O)CC3)CC2)n1,,,,> 85%,,> 85%,
O[C@H]1CC[C@H](Nc2nccc(-n3ncc4ccccc43)n2)CC1,< 50%,< 50%,< 50%,< 50%,< 50%,99%,97%
O[C@H]1CC[C@H](Nc2nccc(-c3n[nH]c4ccccc34)n2)CC1,74%,< 50%,96%,94%,99%,100%,99%
O[C@H]1CC[C@H](Nc2nccc(-n3ccc4ccccc43)n2)CC1,< 50%,< 50%,< 50%,< 50%,< 50%,98%,84%
